These results are taken from ChEMBL document CHEMBL4602713, “Quantitative Proteomics Reveals Cellular Off-Targets of a DDR1 Inhibitor” (ACS Med Chem Lett, 2020).

Structures are written as SMILES. The source made the active and inactive calls. The rule behind the calls is not given here.

What is called IC50 is the concentration that gives 50% inhibition.

Data set [1] deals with T1, Epithelial discoidin domain-containing receptor 1 (Homo sapiens, UniProt Q08345). Kind of data set: Inhibition of human GST-tagged DDR1 (440 to 876 residues) expressed in baculovirus expression system using fluorescein-Poly GAT as substrate incubated for 1 to 2 hrs in presence of ATP by TR-FRET assay.
Data set [2] addresses T1, Epithelial discoidin domain-containing receptor 1. Kind of data set: Binding affinity to DDR1 in TAMRA-N3 conjugated human […] cells assessed as labeling band formation at 1 to 2 uM incubated for 1 to 3 hrs followed irradiation with UV-light at 365 nm for 20 mins by gel fluorescence scanning analysis. In outline:
(§1)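 Live H1299 cells or H1299 lysate were incubated with the photoaffinity probe for 1–3 h, then irradiated at 365 nm for 20 min. Labelled proteins were clicked to TAMRA-N3, separated by SDS-PAGE and detected by in-gel fluorescence scanning.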

The target is the same in data set [3]. Briefly: Binding affinity to DDR1 in TAMRA-N3 conjugated human […] cells assessed as fluorescence band formation with molecular weight of 110 kDa at 1 to 2 uM incubated for 2 hrs followed by compound washout to remove excess compound and further irradiated with UV-light at 365 nm for 20 mins by pull down assay.
For data set [4] the target is unchanged. Briefly: Binding affinity to DDR1 in TAMRA-N3 conjugated human […] cell lysate assessed as labeling band formation at 1 to 2 uM incubated for 1 to 3 hrs followed irradiation with UV-light at 365 nm for 20 mins by gel fluorescence scanning analysis. Put shortly:
as §1

Data set [5] can be described thus: Drug localization in cytoplasm of human H1299 cells conjugated with TAMRA-N3 incubated for 2 to 6 hrs followed by compound washout twice with PBS buffer to remove excess compound and further irradiated with UV-light for 20 mins by Hoechst staining based confocal microscopy. The note with it: nci-h1299. In kind it is ADME, subcellular. In outline: (§2)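 H1299 cells were incubated with the probe, with or without excess parent inhibitor, then UV cross-linked. Cells were fixed, permeabilised, clicked to TAMRA-N3 and imaged by confocal microscopy with nuclear staining and DIC. Negative control samples were included.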

Data set [6] in a line: Drug localization in cellular membrane of human H1299 cells conjugated with TAMRA-N3 incubated for 2 to 6 hrs followed by compound washout twice with PBS buffer to remove excess compound and further irradiated with UV-light for 20 mins by Hoechst staining based confocal microscopy. The note with it: nci-h1299. In kind it is ADME, cell membranes. In outline:
as §2

Data set [7] addresses T2, Cathepsin D (Homo sapiens, UniProt P07339). Briefly: Binding affinity to cathepsin D in SILAC labeled human H1299 cells incubated for 3 hrs followed by compound washout twice with PBS buffer to remove excess compound and further irradiated with UV-light at 365 nm for 20 mins by LC-MS/MS analysis. The format is cell-based. Also noted: dose or concentration left out as unconfirmed. The following applies: nci-h1299, 3 h. In outline: (§3)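 SILAC-labelled H1299 cells were treated with the photoaffinity probe for 2–4 h and then UV-irradiated. Labelled proteomes were clicked to biotin-N3, enriched, digested and analysed by LC-MS/MS. Controls (excess parent inhibitor or DMSO) were run in parallel. Biological triplicates were performed, and hits were filtered by SILAC ratios.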

The target in data set [8] is Protein GPR107 (Homo sapiens, UniProt Q5VW38). Briefly: Binding affinity to GPR107 in SILAC labeled human H1299 cells incubated for 3 hrs followed by compound washout twice with PBS buffer to remove excess compound and further irradiated with UV-light at 365 nm for 20 mins by LC-MS/MS analysis. The format is ADME, cell-based. Further details: dose or concentration left out as unconfirmed. The following applies: nci-h1299, 3 h. In outline: as §3

For data set [9], the target named is T3, Catechol O-methyltransferase (Homo sapiens, UniProt P21964).
T3 sequence (P21964 whole entry): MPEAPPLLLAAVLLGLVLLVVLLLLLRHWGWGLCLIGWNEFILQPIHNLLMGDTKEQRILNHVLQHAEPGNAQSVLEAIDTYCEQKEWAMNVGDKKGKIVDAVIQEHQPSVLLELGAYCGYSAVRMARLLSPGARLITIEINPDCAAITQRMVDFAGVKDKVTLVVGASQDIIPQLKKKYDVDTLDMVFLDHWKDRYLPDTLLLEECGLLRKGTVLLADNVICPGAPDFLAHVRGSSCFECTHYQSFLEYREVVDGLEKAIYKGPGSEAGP
Kind of data set: Binding affinity to COMT in SILAC labeled human H1299 cells incubated for 3 hrs followed by compound washout twice with PBS buffer to remove excess compound and further irradiated with UV-light at 365 nm for 20 mins by LC-MS/MS analysis. The note with it: nci-h1299, 3 h. Further details: dose or concentration left out as unconfirmed. The format is ADME, cell-based. In outline: as §3

Data set [10] addresses T2, Cathepsin D. Kind of data set: Binding affinity to cathepsin D in TAMRA-N3 conjugated human […] cells assessed as fluorescence band formation with molecular weight of 30 kDa at 1 to 2 uM incubated for 2 hrs followed by compound washout to remove excess compound and further irradiated with UV-light at 365 nm for 20 mins by pull down assay. The format is ADME. In outline: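 Live H1299 cells were labelled with the photoaffinity probe and UV cross-linked. Labelled proteins were pulled down and detected by Western blot; CTSD was probed with an anti-CTSD antibody. The heavy chain of mature CTSD runs at ~33 kDa.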

In data set [11] the target is T2, Cathepsin D. Briefly: Binding affinity to cathepsin D in SILAC labeled human H1299 cells assessed as labeling of heavy chain incubated for 3 hrs in presence of excess parent compound followed by compound washout twice with PBS buffer to remove excess compound and further irradiated with UV-light at 365 nm for 20 mins by LC-MS/MS analysis. The format is ADME, cell-based. Also noted: dose or concentration left out as unconfirmed. The note with it: nci-h1299, 3 h. Put shortly:
as §3

For data set [12], the target named is T2, Cathepsin D. Briefly: Binding affinity to cathepsin D in human […] cells assessed as protein labeling at 0.5 to 1 uM pretreated with lysosomal neutralizing agent ammonium chloride for 30 mins followed by compound treatment by pull down based Western blot analysis. The format is ADME, cell-based. In outline: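 Live H1299 cells were first treated with 10 mM ammonium chloride for 30 min to neutralise lysosomes. Probe labelling followed, with pull-down and Western blot for CTSD.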
On the technique in general: In western blotting, separated proteins are transferred to a membrane and probed.

Data set [13] in a line: Drug distribution in human H1299 cells cytosol incubated for 4 hrs followed cellular conjugation with tetrazine-TAMRA immunofluorescence microscopy. The format is ADME, subcellular, NCI-H1299. Put shortly: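 Live H1299 cells were incubated with the TCO-bearing probe for 4 h, fixed, permeabilised and conjugated with tetrazine-TAMRA. After washing with fresh medium, cells were imaged by microscopy alongside anti-DDR1 immunofluorescence staining.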

For data set [14], the target named is T2, Cathepsin D. Kind of data set: Binding affinity to cathepsin D in human H1299 cells assessed as increase in thermal stability of heavy chain at 10 uM incubated for 2 hrs followed by compound washout twice with PBS buffer to remove excess compound and further heated at 95 degree C for 10 mins by CETSA. The format is ADME, cell-based. The note with it: nci-h1299, 2 h. In outline: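 For the cellular thermal shift assay, live H1299 cells were treated with compound or DMSO. The thermal stability of the mature CTSD heavy chain was then compared between the two.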

For data set [15], the target named is T2, Cathepsin D. Kind of data set: Inhibition of cathepsin D (unknown origin) at 50 to 200 uM.
The subject of data set [16] is MCF7. Kind of data set: Antiproliferative activity against human MCF7 cells overexpressing cathepsin D assessed as growth inhibition.
Data set [17] relates to MDA-MB-231. Kind of data set: Antiproliferative activity against human MDA-MB-231 cells overexpressing cathepsin D assessed as growth inhibition.
Data set [18] has as its system SK-BR-3. Briefly: Antiproliferative activity against human SKBR3 cells overexpressing cathepsin D assessed as growth inhibition.

T1 sequence (Q08345 whole entry, the tested form may be a part): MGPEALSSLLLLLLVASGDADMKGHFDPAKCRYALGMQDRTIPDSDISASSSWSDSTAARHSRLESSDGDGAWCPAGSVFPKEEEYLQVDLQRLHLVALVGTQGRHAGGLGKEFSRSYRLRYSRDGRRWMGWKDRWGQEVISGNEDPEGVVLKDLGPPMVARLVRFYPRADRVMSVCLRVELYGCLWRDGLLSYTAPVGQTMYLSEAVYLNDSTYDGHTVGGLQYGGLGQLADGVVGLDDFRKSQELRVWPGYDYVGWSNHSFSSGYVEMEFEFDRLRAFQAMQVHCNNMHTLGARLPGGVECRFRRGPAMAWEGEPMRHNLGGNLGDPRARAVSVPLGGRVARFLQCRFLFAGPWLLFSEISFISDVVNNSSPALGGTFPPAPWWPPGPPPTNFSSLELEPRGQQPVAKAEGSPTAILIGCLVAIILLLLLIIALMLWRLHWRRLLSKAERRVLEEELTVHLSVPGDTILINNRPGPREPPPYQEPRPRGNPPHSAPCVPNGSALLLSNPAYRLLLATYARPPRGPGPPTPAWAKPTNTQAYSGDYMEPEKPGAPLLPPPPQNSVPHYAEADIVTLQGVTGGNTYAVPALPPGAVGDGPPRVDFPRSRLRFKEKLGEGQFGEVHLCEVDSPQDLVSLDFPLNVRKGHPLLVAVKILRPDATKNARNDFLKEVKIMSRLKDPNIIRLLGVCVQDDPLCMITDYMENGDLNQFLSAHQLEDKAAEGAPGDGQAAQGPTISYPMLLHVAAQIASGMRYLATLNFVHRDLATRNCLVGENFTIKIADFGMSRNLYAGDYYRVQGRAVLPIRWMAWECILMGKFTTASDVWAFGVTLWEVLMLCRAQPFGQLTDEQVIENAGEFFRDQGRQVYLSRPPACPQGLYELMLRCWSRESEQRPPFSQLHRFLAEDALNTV
T2 sequence (P07339 65-162 limits assumed): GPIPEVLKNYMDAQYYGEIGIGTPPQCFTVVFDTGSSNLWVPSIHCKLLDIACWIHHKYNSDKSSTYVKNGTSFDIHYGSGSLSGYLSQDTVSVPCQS
T2 sequence (P07339 169-412 limits assumed): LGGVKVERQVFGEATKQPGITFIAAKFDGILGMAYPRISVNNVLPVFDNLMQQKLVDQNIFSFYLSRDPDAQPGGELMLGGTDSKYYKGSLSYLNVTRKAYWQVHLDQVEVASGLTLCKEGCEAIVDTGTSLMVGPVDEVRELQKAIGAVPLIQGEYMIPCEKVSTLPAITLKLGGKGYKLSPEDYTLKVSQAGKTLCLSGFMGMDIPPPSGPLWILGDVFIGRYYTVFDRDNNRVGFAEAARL
Sequence of Protein GPR107 (Q5VW38 whole entry): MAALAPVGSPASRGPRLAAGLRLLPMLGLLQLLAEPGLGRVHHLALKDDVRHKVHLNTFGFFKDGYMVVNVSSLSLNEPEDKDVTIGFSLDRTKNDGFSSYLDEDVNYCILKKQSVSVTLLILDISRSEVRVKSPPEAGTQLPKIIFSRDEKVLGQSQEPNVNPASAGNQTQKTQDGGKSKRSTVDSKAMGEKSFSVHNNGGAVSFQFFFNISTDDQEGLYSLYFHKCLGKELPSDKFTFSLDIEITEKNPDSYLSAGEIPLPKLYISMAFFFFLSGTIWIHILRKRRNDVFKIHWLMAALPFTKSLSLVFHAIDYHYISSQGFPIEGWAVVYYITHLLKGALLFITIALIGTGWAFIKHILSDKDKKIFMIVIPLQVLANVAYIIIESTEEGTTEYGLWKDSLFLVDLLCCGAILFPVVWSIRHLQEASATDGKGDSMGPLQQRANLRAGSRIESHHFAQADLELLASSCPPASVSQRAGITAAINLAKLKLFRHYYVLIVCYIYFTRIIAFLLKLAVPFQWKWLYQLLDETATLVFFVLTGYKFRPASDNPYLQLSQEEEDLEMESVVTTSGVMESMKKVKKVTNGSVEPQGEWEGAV

Consider `C#CCCC1(CC(=O)N2CCN(Cc3cc(NC(=O)c4ccc5c(c4)CN(c4cncnc4)CC5C)cc(C(F)(F)F)c3)CC2)N=N1` (stereo unspecified), for which the IC50 in data set [1] is 0.259 µM. In addition, the outcome in data set [2], in [3] and in data set [4] was Active. Further, the Drug uptake entry in [5] and in data set [6] was “Active” each time. For the same compound, the Activity entry in data set [7] was “Active”; in data set [8] it was “Active”; in data set [9] it was “Active”; in data set [10], “Active”; in [11], “Active”; in data set [12] it was “Not Active”.

In the case of `CC1CN(c2cncnc2)Cc2cc(C(=O)Nc3cc(CN4CCN(CCC(=O)NCCCNC(=O)OC5CC/C=C/CCC5)CC4)cc(C(F)(F)F)c3)ccc21` (stereo unspecified), in data set [1], the IC50 turned out to be 0.397 µM. In data set [13], the Drug uptake result is on record as “Active”.

For `CC1CN(c2cncnc2)Cc2cc(C(=O)Nc3cc(CN4CCN(C)CC4)cc(C(F)(F)F)c3)ccc21` (stereo unspecified), in data set [14], the result was Active. In addition, the “inhibition (INH)” value in data set [15] is recorded as “Active”. The IC50 worked out at 3.38 µM in data set [16], 6.99 µM in data set [17] and 6.62 µM in [18].

Turning to `C#CCCC1(CCN2CCN(Cc3cc(NC(=O)c4ccc5c(c4)CN(c4cncnc4)CC5C)cc(C(F)(F)F)c3)CC2)N=N1` (stereo unspecified), in data set [1], the IC50 was determined as 0.577 µM. Also, the outcome in data set [2], in data set [3] and in [4] was Active. Further, the Drug uptake entry in [5] and in data set [6] was “Active” in each case. Moreover, in data set [10], the outcome was Active.
